Bioassay records from PubChem BioAssay.
NadD inh: inhibitors of Staphylococcus aureus NadD | purified NadD enzyme, colorimetric absorbance read-out | inhibition, % at 20 µM | 360,000 compounds, 0.78% hits; in the data active = inhibition above about 26%
HCV core dimer: HCV core protein dimerization inhibition | TR-FRET GST/Flag-core106 dimerization, 1536-well | inhibition, % at 5 µM | 300,000 compounds, 0.33% hits | AID 1899;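 active = inhibition above the mean of all tested compounds plus 3 SD, set per screening campaign, cut at about 45% in these data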
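assay system = GST-tagged and Flag-tagged HCV core protein residues 1-106 | controls = unlabelled core106 and no-GST-core106 wells | incubation = compound-protein-antibody incubation 4 h at 22.5 °C | probe or stimulus = Eu donor and XL665 acceptor anti-tag antibodies | read-out = % inhibition based on acceptor/donor emission ratio | signal = TR-FRET 671 and 617 nm emission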
rCAG RNA binder: binds r(CAG) RNA repeats; r(CAG) RNA repeat, TO-PRO-1 dye displacement fluorescence; AID 651821; inhibition, % at 3 µM; 370,000 compounds, 1.3% hits;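 active = inhibition above the plate cutoff, the mean of all test compounds on that plate plus 3 SD, cut at about 35% in these data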;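 note: 0% = DMSO alone and 100% = 100 µM mitoxantrone as full dye displacement; higher means more dye released from RNA so lower well fluorescence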
ABHD5 PLIN5 PPI: inhibitors of human ABHD5-perilipin-5 interaction | 360,000 compounds, 0.78% hits | inhibition, % at 4 µM | AID 602281 | Split G. princeps luciferase complementation, luminescence, 4 h;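 active = inhibition above the mean inhibition across every tested compound plus 3 SD, cut at about 22% in these data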;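 note: 0% = DMSO only wells and the 100% control is not disclosed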
Target sequence (Q00G26 whole entry, looked up): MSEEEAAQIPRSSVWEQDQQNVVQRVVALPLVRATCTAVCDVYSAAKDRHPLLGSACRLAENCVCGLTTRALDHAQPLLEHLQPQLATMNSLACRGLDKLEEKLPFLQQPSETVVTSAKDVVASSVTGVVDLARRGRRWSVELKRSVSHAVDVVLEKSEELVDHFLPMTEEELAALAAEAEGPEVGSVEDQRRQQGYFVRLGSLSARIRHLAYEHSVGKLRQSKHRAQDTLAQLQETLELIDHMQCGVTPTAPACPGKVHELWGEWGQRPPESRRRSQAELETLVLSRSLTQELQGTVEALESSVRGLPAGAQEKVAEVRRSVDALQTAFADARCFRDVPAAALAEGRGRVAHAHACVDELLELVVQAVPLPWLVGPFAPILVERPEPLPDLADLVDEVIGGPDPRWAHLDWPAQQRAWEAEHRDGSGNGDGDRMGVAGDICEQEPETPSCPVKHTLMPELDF
Target sequence (Q8WTS1 whole entry, looked up): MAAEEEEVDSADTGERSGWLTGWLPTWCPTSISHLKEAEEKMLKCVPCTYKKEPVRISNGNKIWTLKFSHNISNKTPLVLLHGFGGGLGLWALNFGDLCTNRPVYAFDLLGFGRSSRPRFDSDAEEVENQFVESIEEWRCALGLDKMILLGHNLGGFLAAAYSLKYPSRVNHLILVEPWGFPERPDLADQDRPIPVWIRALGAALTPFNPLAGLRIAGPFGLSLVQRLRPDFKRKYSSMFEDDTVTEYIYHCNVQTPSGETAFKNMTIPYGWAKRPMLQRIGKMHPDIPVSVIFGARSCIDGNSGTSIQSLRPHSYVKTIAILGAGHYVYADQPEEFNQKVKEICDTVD
rCAG binder conf: r(CAG) RNA repeat binding, confirmation. 4,300 compounds, 70% hits. TO-PRO-1 dye displacement fluorescence. inhibition, % at 3 µM. shares compounds with rCAG RNA binder;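 active = inhibition above a per-plate cutoff, the mean inhibition of sample wells plus 3 SD, cut at about 35% in these data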;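 note: loss of TO-PRO-1 fluorescence as compound displaces dye from 1x1 AA loop RNA; 0% = DMSO only wells and 100% = 100 µM mitoxantrone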
DNA CAG counter: disrupts DNA CAG TO-PRO-1 complex, flagging rCAG hits. shares compounds with rCAG RNA binder. d(CAG) DNA oligo TO-PRO-1 dye displacement, fluorescence. inhibition, % at 3 µM. 4,300 compounds, 94% hits. AID 652068;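 active = inhibition above its plate's cutoff, the mean test-well inhibition plus 3 SD, cut at about 4.8% in these data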;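 note: 0% = DNA dye mix with DMSO and 100% = 100 µM mitoxantrone; hits displace the dye from DNA and so lower well fluorescence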
dCAG dye DR: counter-screen for rCAG binders: inhibitors of DNA CAG TO-PRO-1 complex; IC50, µM; AID 686960; 250 compounds, 20% hits; shares compounds with rCAG RNA binder; DNA CAG/GTC duplex TO-PRO-1 dye displacement fluorescence; in the data active = IC50 below about 10 µM
Numbers without * were called inactive; i = inactive; . = no result shown. Most compounds without a hit are left out; they make up all but 2.6% or so of the library.

SMILES | NadD inh | HCV core dimer | rCAG RNA binder | ABHD5 PLIN5 PPI | rCAG binder conf | DNA CAG counter | others
COc1ccc(-c2nc3cc(C)c(Br)c(C)n3c2CC(C)(C)C)cc1OC | 0 | . | 2 | -4 | . | .
CCOC(=O)C1=C[C@@H](C(C)C)N(S(=O)(=O)c2ccc(C)cc2)[C@H]1c1ccc(C(C)C)cc1 | 10 | . | 1 | -5 | . | .
O=C1NC(Cc2ccccc2)c2nc3ccc(F)cc3c(=O)n2-c2cc(Cl)ccc21 (configuration not stated) | . | . | 6 | . | . | .
Cc1ccc([C@@H]2CC=C(C(=O)O)[C@H](c3cccc(F)c3)N2S(=O)(=O)c2ccccc2C)cc1 | 3 | . | 76* | 2 | 67* | 28*
c1ccc(CCn2nnc(-c3ccc(N4CCOCC4)cc3)n2)cc1 | . | . | 6 | . | . | .
CCOc1ccccc1Nc1nnc(SCC(=O)NC(Cc2c[nH]c3ccccc23)C(=O)O)s1 (configuration not stated) | 7 | 10 | 39* | -7 | 33 | 10*
CCN(c1cccc(C)c1)S(=O)(=O)c1nnc(NC(=O)c2ccco2)s1 | 0 | -6 | 39* | -8 | 28 | 6.5*
CCCCCCCCN1C(=O)[C@@H](CC(=O)NCCc2ccccc2OC)C[C@@]2(C(=O)OC)C1=C[C@H](C1CCCC1)O[C@@H]2C | . | . | 1 | . | . | .
Cc1ccc(S(=O)(=O)Nc2cc(C(=O)O)ccc2N2CCC(C)CC2)cc1C | . | . | 42* | . | 41* | 11*
C=CCSc1nnc(NC(=O)CSc2nc(CCC)cc(=O)[nH]2)s1 | 2 | 2 | 15 | 2 | . | .
O=C(CNS(=O)(=O)c1ccc(Cl)s1)N1CCN(c2ccccn2)CC1 | . | . | 1 | . | . | .
O=C(CN1CCc2onc(-c3ccc(-n4cc(-c5ccccc5)nn4)cc3)c2C1=O)N1CCOCC1 | . | . | 9 | . | . | .
O=C(CN1C(=O)S/C(=C\c2ccccc2)C1=O)Nc1cc([N+](=O)[O-])ccc1O | 4 | 15 | 80* | 8 | 61* | 24*
COc1ccc(CNC(=O)COc2cc(O)c3c(c2)OC(C)(C)CC3=O)c(OC)c1 | 0 | 11 | -5 | 1 | . | .
COC(=O)c1cc2c(c3c4cc(C)ccc4n(S(=O)(=O)c4ccc(C)cc4)c13)C(=O)N(Cc1ccccc1)C2 | . | . | 13 | . | . | .
COc1ccc(CNC(=O)C[C@H]2C[C@H](C(=O)N3CCCCC3)[C@@]3(C)c4[nH]c5cc(-c6ccco6)ccc5c4CCN3C2=O)cc1OC | 13 | . | 11 | -4 | . | .
COc1cc(OC)c2c(O)c3c(=O)cc(C)oc3c(-c3c(OC)cc4cc5c(c(O)c4c3O)C(=O)CC(C)(O)O5)c2c1 (configuration not stated) | . | . | 44* | . | 41* | 22*
O=C(CN1C(=O)/C(=C/c2ccco2)SC1=S)NC1CCS(=O)(=O)C1 (configuration not stated) | 11 | -4 | 48* | -17 | 19 | 9.4*
O=C(COC(=O)c1cc(S(=O)(=O)Nc2ccccc2Cl)ccc1O)Nc1nc2ccccc2s1 | 10 | . | 43* | -2 | 69* | 31*
O=C(NNc1nc2c(F)cccc2s1)c1cc(=O)c2ccccc2o1 | 15 | -1 | 58* | -15 | 68* | 24*
C/C(=N\OCc1nc2ccccc2c(=O)n1/N=C/c1cc(C)cc([N+](=O)[O-])c1O)c1ccccc1 | -7 | 10 | 56* | -9 | 64* | 25*
CCOC(=O)c1c(NS(=O)(=O)c2ccc(Br)cc2)sc2c1CCC2 | 22 | 70* | 68* | -11 | 80* | 34*
O=C(O)c1cccc(NC(=O)c2cn(-c3ccccc3)nc2-c2ccncc2)c1 | . | -4 | 14 | -4 | . | .
Cc1occc1C(=O)Nc1nnc(C(F)(F)F)s1 | -1 | -1 | 2 | 4 | . | .
CC(C)CN1C(=O)c2ccc(C(=O)Nc3ccccc3C(=O)O)cc2C1=O | -2 | -5 | 56* | -4 | 57* | 18*
SMILES | NadD inh | HCV core dimer | rCAG RNA binder | ABHD5 PLIN5 PPI | rCAG binder conf | DNA CAG counter | others
N#Cc1c(-c2ccc(Cl)cc2)cc(-c2ccccc2)nc1SCC(=O)O | 11 | 17 | 76* | 4 | 84* | 53*
CN(c1ccccc1)S(=O)(=O)c1ccc(NC(=O)c2ccccc2)cc1 | -9 | -6 | 1 | -3 | . | .
O=C(O)CCn1cc(/C=C\C(=O)c2ccc(Cl)cc2)c(-c2cccc(Br)c2)n1 | 5 | 8 | 63* | 11 | 82* | 45*
Cc1cn([C@H]2C[C@H](O)[C@@H](CCC(=O)NCCCc3ccccc3)O2)c(=O)[nH]c1=O | -4 | . | 0 | -2 | . | .
O=C(N/N=C/c1cc(Cl)c(O)c(Cl)c1)c1cc2c(ccc3ccccc32)o1 | 27 | 2 | 86* | -7 | 78* | 40*
O=S(=O)(Nc1cccc(S(=O)(=O)N2CCCCC2)c1)c1ccc(Cl)s1 | -2 | . | 46* | 0 | 35* | 12*
CC(C)=CCC/C(C)=C/CNCC(=O)N1c2ccccc2[C@]2(C)C[C@@H]3C(=O)N(C/C=C(\C)CCC=C(C)C)CC(=O)N3[C@H]12 | . | . | 3 | . | . | .
COc1ccc(Br)cc1/C=N/NC(=O)c1ccc(OC)c(OC)c1 | 3 | 0 | 3 | 3 | . | .
CN(C)c1ccc(O)c2c1CC1CC3[C@@H](N(C)C)C(=O)C(C(N)=O)=C(O)[C@]3(O)C(=O)C1=C2O (some centres not stated) | 1 | 5 | 64* | 2 | 46* | 18*
Cc1noc(NS(=O)(=O)c2ccc(NC(=O)c3ccc(Cl)c(S(=O)(=O)N(C)c4ccccc4)c3)cc2)c1C | 14 | . | 91* | -12 | 84* | 55*
Cc1ccc(F)c(S(=O)(=O)NC(=O)C2(C)CCN2C(=O)CC(c2ccccc2)c2ccccc2)c1 (configuration not stated) | 2 | . | 49* | -3 | 43* | 12*
O=c1oc2c(-c3ccc([N+](=O)[O-])cc3)cc(O)cc2s1 | 8 | -4 | 40* | -4 | 9 | 7.7*
Cc1noc(C)c1NC(=O)N(C)C[C@@H]1Oc2c(NC(=O)NC(C)C)cccc2C(=O)N([C@@H](C)CO)C[C@@H]1C | 7 | . | 0 | -8 | . | .
COc1ccc(C[N+]2=C(N)N[C@@]3(C=C(C)Cn4c(=O)n(-c5ccccc5)c(=O)n43)C2)c(OC)c1 | . | . | 10 | . | . | .
CC1=NN(C(N)=S)C(=O)C1N=Nc1c(Br)cc(Br)cc1Br (configuration not stated) | 6 | 11 | 46* | -4 | 43* | 13* | dCAG dye DR=>30
